The source made the active and inactive calls. No cut-off for these calls is given here.
What was measured:
[1] = target: T1, Tubulin (Homo sapiens) (UniProt P68371+Q9H4B7+P0DPH7+P68366+Q13509+Q71U36+P04350+Q3ZCM7+P07437+P68363+Q9BQE3+Q6PEY2+Q13885+Q9BVA1+Q9BUF5); assay: Induction of microtubule disruption in human KB-VIN cells at 0.05 uM measured after 24 hrs by DAPI staining based deconvolution fluorescence microscopic analysis; format: cell-based
In short: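 Cells on glass coverslips treated 24 h, fixed in 4% paraformaldehyde for 15 min, and permeabilized with 0.5% Triton X-100. Blocked in PBS/2% BSA, stained with anti-beta-tubulin (1:250) and Alexa 488 anti-mouse (1:250), and mounted with DAPI. Imaged by wide-field deconvolution microscopy.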

[2] = tested on: KB-VIN; assay: Cell cycle arrest in human KB-VIN cells assessed as increase in accumulation at G2/M phase at 0.01 to 0.05 uM measured after 18 to 24 hrs by propidium iodide staining based flow cytometry; format: functional; settings: dose 0.01-0.05 µM, time 18-24 hrs
In short: (§1)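 Cells seeded at 2.5×10^5 per well and exposed to DMSO or compound for the stated times. They were washed in PBS and fixed overnight in ice-cold 70% ethanol at −20 °C. Staining used propidium iodide 80 µg/mL with 0.1% Triton X-100 and RNase A 100 µg/mL in PBS. DNA content was read by FACScan flow cytometry.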

[3] = tested on: KB7D; assay: Induction of apoptosis in human KB7D cells assessed as increase in cleaved PARP expression by Western blot analysis; format: functional, cell-based
In short: (§2)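 Resistant KB cells attached overnight, then drug-treated at the stated concentrations and times (24 h or 48 h). Lysates were immunoblotted for cleaved PARP, caspase-3, -8 and -9, and γH2AX, with anti-mouse or anti-rabbit IgG secondaries.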

[4] = tested on: KB-VIN; assay: Induction of apoptosis in human KB-VIN cells assessed as increase in cleaved caspase-8 expression at 0.1 to 0.5 uM measured after 24 hrs by Western blot analysis; format: functional, cell-based; settings: dose 0.1-0.5 µM; in short: as §2
[5] = tested on: KB7D; assay: Induction of apoptosis in human KB7D cells assessed as increase in activated gammaH2AX expression by Western blot analysis; format: functional, cell-based; in short: as §2
[6] = tested on: KB-VIN; assay: Induction of apoptosis in human KB-VIN cells assessed as increase in cleaved caspase-9 expression at 0.1 to 0.5 uM measured after 24 hrs by Western blot analysis; format: functional, cell-based; settings: dose 0.1-0.5 µM; in short: as §2
[7] = tested on: KB-VIN; assay: Induction of apoptosis in human KB-VIN cells assessed as increase in activated gammaH2AX expression at 0.1 to 0.5 uM measured after 24 hrs by Western blot analysis; format: functional, cell-based; settings: dose 0.1-0.5 µM; in short: as §2
[8] = tested on: KB7D; assay: Induction of apoptosis in human KB7D cells assessed as increase in activated gammaH2AX expression at 0.1 to 0.5 uM measured after 24 hrs by Western blot analysis; format: functional, cell-based; settings: dose 0.1-0.5 µM; in short: as §2
[9] = tested on: KB-VIN; assay: Induction of apoptosis in human KB-VIN cells assessed as increase in cleaved caspase-3 expression at 0.1 to 0.5 uM measured after 24 hrs by Western blot analysis; format: functional, cell-based; settings: dose 0.1-0.5 µM; in short: as §2
[10] = tested on: KB-VIN; assay: Cell cycle arrest in human KB-VIN cells assessed as increase in accumulation at sub-G1 phase at 0.05 uM measured after 48 hrs by propidium iodide staining based flow cytometry; format: functional; in short: as §1
[11] = tested on: KB7D; assay: Induction of apoptosis in human KB7D cells assessed as increase in cleaved caspase-8 expression by Western blot analysis; format: functional, cell-based
In short: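 KB-7D cells in RPMI 1640 with 5% FBS and 1% penicillin-streptomycin at 37 °C, 5% CO2, attached overnight. Treated with indicated concentrations for 24 or 48 h, lysed, and immunoblotted for cleaved caspases.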

[12] = target: T1, Tubulin (Homo sapiens); assay: Induction of microtubule disruption in human KB7D cells assessed as polymerized fraction at 1 uM measured after 16 hrs by SDS-PAGE analysis (reference value: 26.4 to 29%); format: cell-based
In short: (§3)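 KB-Vin or KB-7D cells treated 16 h, then lysed 5 min at 37 °C in the dark in hypotonic buffer (1% NP-40, 1 mmol/L MgCl2, 2 mmol/L EGTA, 50 mmol/L Tris-HCl pH 6.8, protease inhibitors). Spun 13000 rpm, 10 min, room temperature. Soluble supernatant and resuspended polymerized pellet run on SDS-PAGE.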

[13] = target: T1, Tubulin (Homo sapiens); assay: Induction of microtubule disruption in human KB-VIN cells assessed as polymerized fraction at 0.01 uM measured after 16 hrs by SDS-PAGE analysis (reference value: 23.1 to 25.5%); format: cell-based; in short: as §3
[14] = tested on: KB7D; assay: Induction of apoptosis in human KB7D cells assessed as increase in cleaved caspase-3 expression at 0.01 to 0.1 uM measured after 48 hrs by Western blot analysis; format: functional, cell-based; settings: dose 0.01-0.1 µM; in short: as §2
[15] = tested on: KB-VIN; assay: Induction of apoptosis in human KB-VIN cells assessed as increase in activated gammaH2AX expression by Western blot analysis; format: functional, cell-based; in short: as §2
[16] = tested on: KB7D; assay: Induction of apoptosis in human KB7D cells assessed as increase in activated gammaH2AX expression at 0.01 to 0.1 uM measured after 48 hrs by Western blot analysis; format: functional, cell-based; settings: dose 0.01-0.1 µM; in short: as §2
[17] = target: T1, Tubulin (Homo sapiens); assay: Induction of microtubule disruption in human KB7D cells assessed as polymerized fraction at 0.1 uM measured after 16 hrs by SDS-PAGE analysis (reference value: 26.4 to 29%); format: cell-based; in short: as §3
[18] = tested on: KB7D; assay: Cell cycle arrest in human KB7D cells assessed as increase in accumulation at G2/M phase at 0.01 to 0.05 uM measured after 18 to 24 hrs by propidium iodide staining based flow cytometry; format: functional; settings: dose 0.01-0.05 µM, time 18-24 hrs; in short: as §1
[19] = Antiproliferative activity against human KB7D cells incubated for 48 hrs by SRB assay; format: functional
In short: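 KB parental and resistant sublines kept in RPMI 1640 with 5% FBS at 37 °C, 5% CO2. Cells plated, left overnight, then given graded compound concentrations for 48 h. A time-zero plate was fixed with 10% TCA at dosing. Cells were stained with 0.4% SRB in 1% acetic acid, unbound dye washed off, bound dye dissolved in 10 mM Tris base, and absorbance read at 515 nm.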

[20] = tested on: KB-VIN; assay: Induction of apoptosis in human KB-VIN cells assessed as increase in cleaved caspase-3 expression at 0.05 uM measured after 48 hrs by Western blot analysis; format: functional, cell-based; in short: as §2
[21] = tested on: KB7D; assay: Induction of apoptosis in human KB7D cells assessed as increase in cleaved caspase-8 expression at 0.01 to 0.1 uM measured after 48 hrs by Western blot analysis; format: functional, cell-based; settings: dose 0.01-0.1 µM; in short: as §2
[22] = tested on: KB-VIN; assay: Induction of apoptosis in human KB-VIN cells assessed as increase in cleaved caspase-9 expression at 0.05 uM measured after 48 hrs by Western blot analysis; format: functional, cell-based; in short: as §2
[23] = target: T1, Tubulin (Homo sapiens); assay: Induction of microtubule disruption in human KB-VIN cells assessed as polymerized fraction at 0.1 uM measured after 16 hrs by SDS-PAGE analysis (reference value: 23.1 to 25.5%); format: cell-based; in short: as §3
[24] = target: Histone deacetylase 2 (Homo sapiens, UniProt Q92769); assay: Inhibition of recombinant human C-terminal GST-tagged HDAC2 (1 to 488 residues) expressed in baculovirus infected insect cells using RHKKAc-AMC as substrate measured after 60 mins by fluorescence assay
Chain of Histone deacetylase 2 (Q92769 whole entry, the tested form may be a part): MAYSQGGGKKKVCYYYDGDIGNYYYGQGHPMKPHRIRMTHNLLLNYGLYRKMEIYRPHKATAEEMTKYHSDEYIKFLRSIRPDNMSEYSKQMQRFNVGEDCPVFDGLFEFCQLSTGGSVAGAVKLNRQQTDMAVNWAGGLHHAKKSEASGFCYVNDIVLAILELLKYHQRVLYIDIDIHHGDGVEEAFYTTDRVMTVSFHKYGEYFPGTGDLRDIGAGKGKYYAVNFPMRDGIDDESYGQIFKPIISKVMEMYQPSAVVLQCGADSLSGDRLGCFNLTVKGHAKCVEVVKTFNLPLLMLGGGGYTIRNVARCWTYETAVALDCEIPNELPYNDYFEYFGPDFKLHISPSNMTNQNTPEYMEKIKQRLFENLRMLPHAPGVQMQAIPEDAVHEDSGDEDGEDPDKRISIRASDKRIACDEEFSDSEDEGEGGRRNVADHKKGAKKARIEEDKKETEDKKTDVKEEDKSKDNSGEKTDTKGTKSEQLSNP

[25] = tested on: KB-VIN; assay: Induction of apoptosis in human KB-VIN cells assessed as increase in cleaved caspase-8 expression at 0.05 uM measured after 48 hrs by Western blot analysis; format: functional, cell-based; in short: as §2
[26] = target: Histone deacetylase 1 (Homo sapiens, UniProt Q13547); assay: Inhibition of recombinant human full-length C-terminal FLAG-His tagged HDAC1 (1 to 482 residues) expressed in Sf21 insect cells using RHK-K(Ac)-AMC as substrate measured after 60 mins by fluorescence assay
Chain of Histone deacetylase 1 (Q13547 whole entry, the tested form may be a part): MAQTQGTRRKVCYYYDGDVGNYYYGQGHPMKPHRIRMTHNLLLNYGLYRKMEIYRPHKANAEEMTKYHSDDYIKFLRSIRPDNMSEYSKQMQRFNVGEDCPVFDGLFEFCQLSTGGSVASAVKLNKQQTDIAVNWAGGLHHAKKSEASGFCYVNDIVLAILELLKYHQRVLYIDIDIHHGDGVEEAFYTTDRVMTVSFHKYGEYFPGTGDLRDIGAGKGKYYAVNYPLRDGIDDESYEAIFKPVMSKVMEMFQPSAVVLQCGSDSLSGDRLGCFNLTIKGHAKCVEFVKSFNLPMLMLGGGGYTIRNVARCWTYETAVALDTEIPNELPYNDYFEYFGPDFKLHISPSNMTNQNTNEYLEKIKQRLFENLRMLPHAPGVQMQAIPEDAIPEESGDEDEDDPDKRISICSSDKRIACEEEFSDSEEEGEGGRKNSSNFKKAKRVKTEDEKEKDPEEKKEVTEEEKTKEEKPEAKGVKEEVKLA

COc1ccc(S(=O)(=O)Nc2ccccc2NCc2ccc(C(=O)Nc3ccccc3N)cc2)cc1
Activity [1]: Active
Activity [2]: Active
Activity [3]: Dose-dependent effect
Activity [4]: Active
Activity [5]: Dose-dependent effect
Activity [6]: Active
Activity [7]: Active
Activity [8]: Active
Activity [9]: Active
Activity [10]: Active
Activity [11]: Dose-dependent effect
Activity [12]: 16%
Activity [13]: 25.9%
Activity [14]: Active
Activity [15]: Dose-dependent effect
Activity [16]: Active
Activity [17]: 13.3%
Activity [18]: Active
GI50 [19]: 12 nM
Activity [20]: Active
Activity [21]: Active
Activity [22]: Active
Activity [23]: 20.4%
IC50 [24]: 1470 nM
Activity [25]: Active
IC50 [26]: 1070 nM

— ChEMBL document CHEMBL4680226, “Design, synthesis, and evaluation of N-phenyl-4-(2-phenylsulfonamido)-benzamides as microtubule-targeting agents in drug-resistant cancer cells, displaying HDAC inhibitory response” (Eur J Med Chem, 2020)
